# Laboratory results as given in ChEMBL document CHEMBL5649170, “Sustained microglial depletion with CSF1R inhibitor impairs parenchymal plaque development in an Alzheimer's disease model” (Nat Commun, 2019).
# Experiments:
# [1] = Drug concentration in 5XFAD mouse plasma at 75 ppm administered as rodent chow starting from 1.5 months and measured after 5 months; assay type: ADME, cell-free; details: route po, time 3.5 months
# Method in brief: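 WT or 5xFAD mice were fed PLX3397 in AIN-76A chow at 600 ppm or 75 ppm from 1.5 to 5 months of age. Terminal brain and plasma drug concentrations were determined at study end.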
# [2] = molecular target: Serine/threonine-protein kinase Sgk2 (Homo sapiens, UniProt Q9HBY8); experiment: Inhibition of SGK2 (unknown origin)
# Mus musculus [3] = experiment: Antialzheimer activity in 5XFAD mouse assessed as number of open arm entries at 1200 ppm administered as rodent chow for 10 to 24 weeks by Elevated plus maze test (reference value: 10 to 33); assay type: functional; details: route po, time 10-24 weeks
# [4] = molecular target: Serine/threonine-protein kinase MRCK beta (Homo sapiens, UniProt Q9Y5S2); experiment: Inhibition of CDC42_BPB (unknown origin)
# [5] = Volume of distribution at steady state in male rat at 1.13 mg/kg, iv administered as single dose; assay type: ADME, organism-based; details: in vivo, read-out: Vdss
# Mus musculus [6] = experiment: Antialzheimer activity in 5XFAD mouse assessed as iron reactivity by measuring hemosiderin intensity of prussian blue staining in […] cortex at 1200 ppm administered as rodent chow starting from 1.5 months and measured after 7 months by confocal microscopic analysis (reference value: 0.1 to 4.791 a.u.); assay type: functional; details: route po, time 5.5 months, 4015 h
# Method in brief: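 Wild-type or 5xFAD mice fed PLX5622 (1200 ppm) in AIN-76A chow from 1.5 months of age, examined in 4- and 7-month-old cohorts. Brain sections stained with a Prussian blue kit per kit instructions to detect iron deposits (microbleeds).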
# [7] = Effect on Siglech gene expression in wild type mouse hippocampus at 1200 ppm administered as rodent chow starting from 1.5 months and measured after 7 months by RNA-Seq analysis (reference value: 3.309 to 4.234 RPKM); assay type: functional; details: route po, time 5.5 months, 4015 h
# [8] = Toxicity in wildtype mouse assessed as number of platform entry at 1200 ppm administered as rodent chow for 10 to 24 weeks by Morris water maze test (reference value: 0 to 5); details: in vivo, po, time 10-24 weeks
# [9] = molecular target: Homeodomain-interacting protein kinase 4 (Homo sapiens, UniProt Q8NE63); experiment: Inhibition of HIPK4 (unknown origin)
# [10] = Effect on Cx3cr1 gene expression in 5XFAD mouse hippocampus at 1200 ppm administered as rodent chow starting from 1.5 months and measured after 7 months by RNA-Seq analysis (reference value: 17.752 to 23.676 RPKM); assay type: functional; details: route po, time 5.5 months, 4015 h
# Mus musculus [11] = experiment: Antialzheimer activity in 5XFAD mouse assessed as amyloidbeta42 level in detergent insoluble thalamus fraction measured per microgram protein at 1200 ppm administered as rodent chow starting from 1.5 months and measured after 7 months by ELISA (reference value: 905.886 to 11631931 pg); assay type: functional; details: route po, time 5.5 months, 4015 h
# [12] = Effect on Itgax gene expression in wild type mouse thalamus at 1200 ppm administered as rodent chow starting from 1.5 months and measured after 7 months by RNA-Seq analysis (reference value: 0.077 to 0.240 RPKM); assay type: functional; details: route po, time 5.5 months, 4015 h
# [13] = molecular target: Proto-oncogene tyrosine-protein kinase receptor Ret (Homo sapiens, UniProt P07949, Y791F); experiment: Inhibition of RET Y791F mutant (unknown origin)
# Mus musculus [14] = experiment: Antialzheimer activity in 5XFAD mouse assessed as time spent in center zone at 1200 ppm administered as rodent chow for 10 to 24 weeks by Open field test (reference value: 14.9 to 130.9 sec); assay type: functional; details: route po, time 10-24 weeks
# Ephrin type-A receptor 3 = Ephrin type-A receptor 3 (Homo sapiens, UniProt P29320); experiment: Inhibition of EPHA3 (unknown origin)
# [15] = molecular target: MAP/microtubule affinity-regulating kinase 3 (Homo sapiens, UniProt P27448); experiment: Inhibition of MARK3 (unknown origin)
# SRSF protein kinase 2 = SRSF protein kinase 2 (Homo sapiens, UniProt P78362); experiment: Inhibition of SRPK2 (unknown origin)
# [16] = molecular target: Hepatocyte growth factor receptor (Homo sapiens, UniProt P08581); experiment: Inhibition of MET (unknown origin)
# [17] = AUC (0 to infinity) in dog at 45 mg/kg, po administered as single dose via gavage; assay type: ADME, organism-based, Canis lupus familiaris; details: in vivo
# [18] = molecular target: cAMP-dependent protein kinase catalytic subunit PRKX (Homo sapiens, UniProt P51817); experiment: Inhibition of PRKX (unknown origin)
# [19] = molecular target: Serine/threonine-protein kinase PAK 6 (Homo sapiens, UniProt Q9NQU5); experiment: Inhibition of PAK6 (unknown origin)
# [20] = molecular target: Serine/threonine-protein kinase SIK2 (Homo sapiens, UniProt Q9H0K1); experiment: Inhibition of SNF1LK2 (unknown origin)
# [21] = Clearance in monkey at 1.35 mg/kg, iv administered as single dose; assay type: ADME, organism-based, Macaca mulatta; details: rhesus monkey, in vivo
# Mus musculus [22] = experiment: Antialzheimer activity in 5XFAD mouse assessed as amyloidbeta38 level in detergent soluble cortex fraction measured per microgram protein at 1200 ppm administered as rodent chow starting from 1.5 months and measured after 7 months by ELISA (reference value: 0 to 0.014 pg); assay type: functional; details: route po, time 5.5 months, 4015 h
# Method in brief: (§1)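 PLX5622 at 1200 ppm in chow given to 5xFAD mice from 1.5 months to 4 or 7 months of age; cortex and thalamus homogenized in TPER (detergent-soluble), pellets re-homogenized in 70% formic acid and spun 100,000 g, 1 h, 4 °C (insoluble); protein by Bradford/Lowry; Aβ species measured by Meso Scale electrochemiluminescence immunoassay, normalized to protein; n = 7–8 per group at 7 months.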
# Mus musculus [23] = experiment: Antialzheimer activity in 5XFAD mouse assessed as amyloidbeta40 level in detergent insoluble thalamus fraction measured per microgram protein at 1200 ppm administered as rodent chow starting from 1.5 months and measured after 7 months by ELISA (reference value: 57.876 to 502395 pg); assay type: functional; details: route po, time 5.5 months, 4015 h; method in brief: as §1
# [24] = molecular target: Protein kinase C delta type (Homo sapiens, UniProt Q05655); experiment: Inhibition of PRKCD (unknown origin)
# [25] = molecular target: Dual specificity tyrosine-phosphorylation-regulated kinase 1B (Homo sapiens, UniProt Q9Y463); experiment: Inhibition of DYRK1B (unknown origin)
# Mus musculus [26] = experiment: Antialzheimer activity in 5XFAD mouse assessed as number of Iba positive cells per FOV in somatosensory cortex at 1200 ppm administered as rodent chow starting from 1.5 months and measured after 4 months (reference value: 192 to 604); assay type: functional; details: route po, time 2.5 months, 1825 h
# [27] = Effect on Clec7a gene expression in wild type mouse thalamus at 1200 ppm administered as rodent chow starting from 1.5 months and measured after 7 months by RNA-Seq analysis (reference value: 0.095 to 0.586 RPKM); assay type: functional; details: route po, time 5.5 months, 4015 h
# Method in brief: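 WT and 5xFAD mice were treated with 1200 ppm PLX5622 chow or control chow from 1.5 to 7 months of age. Brains were microdissected into cortex, hippocampus and thalamus, and RNA was extracted from tissue powder. Whole-transcriptome RNA-Seq libraries were sequenced, with n = 4 per group per region (48 samples).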
# Mus musculus [28] = experiment: Effect on circulating leukocytes in wildtype mouse assessed as percentage of CD45+/PI- cells expressing CD11c at 1200 ppm administered as rodent chow for 10 to 24 weeks (reference value: 4.18 to 10.2 %); assay type: functional; details: route po, time 10-24 weeks
# Chain of Serine/threonine-protein kinase SIK2 (Q9H0K1 whole entry): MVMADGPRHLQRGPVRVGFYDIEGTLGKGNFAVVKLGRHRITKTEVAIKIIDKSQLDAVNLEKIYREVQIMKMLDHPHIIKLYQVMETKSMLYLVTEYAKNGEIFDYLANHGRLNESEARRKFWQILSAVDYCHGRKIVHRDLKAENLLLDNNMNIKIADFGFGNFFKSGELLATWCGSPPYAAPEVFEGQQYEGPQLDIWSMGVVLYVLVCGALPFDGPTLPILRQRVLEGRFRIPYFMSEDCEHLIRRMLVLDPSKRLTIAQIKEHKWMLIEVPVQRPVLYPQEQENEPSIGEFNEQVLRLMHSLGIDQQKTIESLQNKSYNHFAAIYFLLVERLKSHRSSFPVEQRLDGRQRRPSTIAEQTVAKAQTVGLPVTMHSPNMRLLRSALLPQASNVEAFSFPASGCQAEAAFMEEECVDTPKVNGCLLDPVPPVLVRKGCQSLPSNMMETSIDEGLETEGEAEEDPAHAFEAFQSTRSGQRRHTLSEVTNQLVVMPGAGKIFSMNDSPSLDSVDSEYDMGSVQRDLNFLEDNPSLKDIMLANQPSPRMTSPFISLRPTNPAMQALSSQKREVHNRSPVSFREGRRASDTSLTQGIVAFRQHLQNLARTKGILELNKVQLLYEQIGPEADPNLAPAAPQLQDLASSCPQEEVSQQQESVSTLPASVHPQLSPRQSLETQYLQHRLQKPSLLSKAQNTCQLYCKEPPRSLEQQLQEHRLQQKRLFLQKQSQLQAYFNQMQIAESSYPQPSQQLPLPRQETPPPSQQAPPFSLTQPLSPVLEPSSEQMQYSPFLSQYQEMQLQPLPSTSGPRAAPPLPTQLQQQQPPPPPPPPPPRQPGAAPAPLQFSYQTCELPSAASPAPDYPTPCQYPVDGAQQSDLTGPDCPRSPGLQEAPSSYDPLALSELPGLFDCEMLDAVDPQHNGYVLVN
# Chain of Serine/threonine-protein kinase Sgk2 (Q9HBY8 whole entry): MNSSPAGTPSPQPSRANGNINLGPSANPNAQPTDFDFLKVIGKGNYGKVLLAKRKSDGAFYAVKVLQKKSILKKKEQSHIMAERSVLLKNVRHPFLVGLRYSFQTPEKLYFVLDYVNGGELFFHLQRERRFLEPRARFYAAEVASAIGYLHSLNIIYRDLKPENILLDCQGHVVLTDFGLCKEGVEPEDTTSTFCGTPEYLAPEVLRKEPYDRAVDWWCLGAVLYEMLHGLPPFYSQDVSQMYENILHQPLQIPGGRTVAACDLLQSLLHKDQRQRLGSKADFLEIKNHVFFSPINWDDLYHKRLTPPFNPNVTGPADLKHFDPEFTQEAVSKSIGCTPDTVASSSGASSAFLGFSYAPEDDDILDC
# Chain of Proto-oncogene tyrosine-protein kinase receptor Ret (P07949 29-1114 Y791F limits assumed): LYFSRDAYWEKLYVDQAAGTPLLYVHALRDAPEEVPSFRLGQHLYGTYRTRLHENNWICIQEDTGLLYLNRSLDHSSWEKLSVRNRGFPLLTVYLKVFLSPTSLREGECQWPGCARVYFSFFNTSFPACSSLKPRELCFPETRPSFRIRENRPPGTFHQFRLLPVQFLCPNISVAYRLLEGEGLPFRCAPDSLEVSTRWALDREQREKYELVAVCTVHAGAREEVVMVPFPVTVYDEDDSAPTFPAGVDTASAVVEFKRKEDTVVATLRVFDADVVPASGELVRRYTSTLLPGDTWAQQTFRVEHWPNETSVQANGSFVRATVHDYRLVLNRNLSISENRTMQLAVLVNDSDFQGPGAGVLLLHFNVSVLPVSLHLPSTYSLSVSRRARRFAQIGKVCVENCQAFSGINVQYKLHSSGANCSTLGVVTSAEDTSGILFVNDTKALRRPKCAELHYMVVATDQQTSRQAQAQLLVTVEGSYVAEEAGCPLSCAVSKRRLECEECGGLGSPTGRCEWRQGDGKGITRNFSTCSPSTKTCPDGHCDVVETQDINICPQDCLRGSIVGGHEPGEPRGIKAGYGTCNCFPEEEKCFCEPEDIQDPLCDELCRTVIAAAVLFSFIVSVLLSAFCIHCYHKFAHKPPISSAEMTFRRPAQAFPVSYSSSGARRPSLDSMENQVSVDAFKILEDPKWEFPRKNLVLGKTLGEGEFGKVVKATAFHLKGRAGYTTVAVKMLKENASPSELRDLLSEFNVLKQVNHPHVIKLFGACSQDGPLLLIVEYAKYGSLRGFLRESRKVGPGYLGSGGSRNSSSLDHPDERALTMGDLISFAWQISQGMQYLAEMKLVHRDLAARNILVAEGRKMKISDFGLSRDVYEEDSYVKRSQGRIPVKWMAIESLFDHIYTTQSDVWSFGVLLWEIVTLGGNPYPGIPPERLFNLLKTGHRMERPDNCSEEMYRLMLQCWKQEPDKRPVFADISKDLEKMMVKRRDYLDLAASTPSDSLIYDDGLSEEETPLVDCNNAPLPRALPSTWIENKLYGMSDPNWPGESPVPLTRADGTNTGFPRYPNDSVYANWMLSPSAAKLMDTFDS
# Chain of Protein kinase C delta type (Q05655 whole entry): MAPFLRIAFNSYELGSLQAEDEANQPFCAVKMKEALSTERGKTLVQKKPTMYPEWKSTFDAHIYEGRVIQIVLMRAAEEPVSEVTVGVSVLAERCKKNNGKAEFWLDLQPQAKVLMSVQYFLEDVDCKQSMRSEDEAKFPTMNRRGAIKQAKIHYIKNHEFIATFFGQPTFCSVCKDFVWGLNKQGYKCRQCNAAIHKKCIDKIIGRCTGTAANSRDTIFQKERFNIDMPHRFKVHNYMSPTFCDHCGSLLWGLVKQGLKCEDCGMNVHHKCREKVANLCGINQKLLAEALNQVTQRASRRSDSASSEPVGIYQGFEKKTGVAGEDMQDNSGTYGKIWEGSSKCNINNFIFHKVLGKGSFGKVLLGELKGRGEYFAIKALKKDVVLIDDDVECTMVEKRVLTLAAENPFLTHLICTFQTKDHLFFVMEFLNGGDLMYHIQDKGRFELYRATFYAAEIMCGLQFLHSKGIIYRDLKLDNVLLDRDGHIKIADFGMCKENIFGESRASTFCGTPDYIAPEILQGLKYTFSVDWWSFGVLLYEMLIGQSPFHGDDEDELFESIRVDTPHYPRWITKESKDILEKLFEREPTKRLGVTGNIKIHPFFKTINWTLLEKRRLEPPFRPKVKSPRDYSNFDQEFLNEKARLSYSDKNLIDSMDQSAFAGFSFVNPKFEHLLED
# Chain of Dual specificity tyrosine-phosphorylation-regulated kinase 1B (Q9Y463 whole entry): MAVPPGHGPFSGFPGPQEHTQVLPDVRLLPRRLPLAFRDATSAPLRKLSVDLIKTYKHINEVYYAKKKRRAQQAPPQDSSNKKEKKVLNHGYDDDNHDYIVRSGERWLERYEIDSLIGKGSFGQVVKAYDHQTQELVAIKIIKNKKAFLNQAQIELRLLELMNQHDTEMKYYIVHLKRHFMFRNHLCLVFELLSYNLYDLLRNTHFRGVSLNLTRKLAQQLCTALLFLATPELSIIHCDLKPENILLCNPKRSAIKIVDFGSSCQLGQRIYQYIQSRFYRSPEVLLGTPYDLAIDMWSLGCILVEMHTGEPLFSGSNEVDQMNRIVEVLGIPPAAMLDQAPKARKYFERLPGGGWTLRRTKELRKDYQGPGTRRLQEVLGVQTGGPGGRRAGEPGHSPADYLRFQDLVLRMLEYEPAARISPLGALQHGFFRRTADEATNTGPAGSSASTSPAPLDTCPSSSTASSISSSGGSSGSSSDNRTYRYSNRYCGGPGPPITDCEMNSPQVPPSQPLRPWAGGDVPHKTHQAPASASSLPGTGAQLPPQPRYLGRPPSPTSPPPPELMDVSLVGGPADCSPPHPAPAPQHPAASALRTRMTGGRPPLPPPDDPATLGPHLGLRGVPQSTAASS
# Chain of SRSF protein kinase 2 (P78362 whole entry): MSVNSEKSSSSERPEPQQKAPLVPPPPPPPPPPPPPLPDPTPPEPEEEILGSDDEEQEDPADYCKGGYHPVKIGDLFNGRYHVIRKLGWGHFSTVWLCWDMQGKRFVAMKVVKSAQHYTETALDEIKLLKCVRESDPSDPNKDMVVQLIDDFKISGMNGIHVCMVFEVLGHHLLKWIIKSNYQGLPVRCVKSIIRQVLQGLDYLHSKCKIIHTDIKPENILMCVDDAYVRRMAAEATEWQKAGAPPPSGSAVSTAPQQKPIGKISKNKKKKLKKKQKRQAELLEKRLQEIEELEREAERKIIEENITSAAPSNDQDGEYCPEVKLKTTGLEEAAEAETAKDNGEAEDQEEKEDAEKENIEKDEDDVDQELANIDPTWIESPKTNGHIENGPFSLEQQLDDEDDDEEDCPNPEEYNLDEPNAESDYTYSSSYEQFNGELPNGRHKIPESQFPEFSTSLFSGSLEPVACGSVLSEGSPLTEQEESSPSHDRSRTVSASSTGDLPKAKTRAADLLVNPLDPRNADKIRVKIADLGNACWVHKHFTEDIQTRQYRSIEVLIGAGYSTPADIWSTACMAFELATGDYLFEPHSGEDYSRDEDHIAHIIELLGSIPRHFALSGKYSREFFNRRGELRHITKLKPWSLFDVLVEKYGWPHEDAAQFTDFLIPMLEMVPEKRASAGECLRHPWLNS
# Chain of cAMP-dependent protein kinase catalytic subunit PRKX (P51817 whole entry): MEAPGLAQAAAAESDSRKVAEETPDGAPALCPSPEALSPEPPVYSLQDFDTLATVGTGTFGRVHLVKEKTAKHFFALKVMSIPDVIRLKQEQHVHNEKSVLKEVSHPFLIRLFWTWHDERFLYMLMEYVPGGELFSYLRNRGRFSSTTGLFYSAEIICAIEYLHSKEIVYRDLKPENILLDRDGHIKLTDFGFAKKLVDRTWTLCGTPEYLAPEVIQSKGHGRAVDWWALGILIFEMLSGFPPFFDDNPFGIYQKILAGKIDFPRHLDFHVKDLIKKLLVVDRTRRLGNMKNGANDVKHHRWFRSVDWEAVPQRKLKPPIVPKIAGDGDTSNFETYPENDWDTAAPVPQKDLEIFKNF
compound,measurement,setting,value
FC(F)(F)c1ccc(CNc2ccc(Cc3c[nH]c4ncc(Cl)cc34)cn2)cn1 [PEXIDARTINIB],concentration at 2555 h,[1],15 µM
COc1ncc(F)cc1CNc1ccc(Cc2c[nH]c3ncc(C)cc23)c(F)n1 [PLX-5622],IC50,[2],> 1 µM
same,Activity,Mus musculus [3],15
same,IC50,[4],> 1 µM
same,Vd,[5],1.2 L/kg
same,Flu intensity,Mus musculus [6],2.499 a.u.
same,Activity,[7],0 RPKM
same,Activity,[8],1
same,IC50,[9],> 1 µM
same,Activity,[10],1.607 RPKM
same,Flu intensity,Mus musculus [11],4280.692 a.u.
same,Activity,[12],0 RPKM
same,IC50,[13],> 1 µM
same,Time,Mus musculus [14],32.4 s
same,IC50,Ephrin type-A receptor 3,> 1 µM
same,IC50,[15],> 1 µM
same,IC50,SRSF protein kinase 2,> 1 µM
same,IC50,[16],> 1 µM
same,AUC(0-inf),[17],96500 ng·h/mL
same,IC50,[18],> 1 µM
same,IC50,[19],> 1 µM
same,IC50,[20],> 1 µM
same,clearance,[21],11 mL/min/kg
same,Activity,Mus musculus [22],0 pg
same,Activity,Mus musculus [23],100.854 pg
same,IC50,[24],> 1 µM
same,IC50,[25],> 1 µM
same,Activity,Mus musculus [26],0
same,Activity,[27],0 RPKM
same,Activity,Mus musculus [28],3.32%
